Reference: the EternaBench riboswitch data

Tested on: MS2 coat protein
Test: apparent Kd, MS2 coat protein; higher = weaker binding; RNA-MaP array; FMN 200 µM where present
How it was run: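 Green signal was scaled to red-channel RNA signal and control-cluster median Fmax, and the apparent Kd was taken as the median of filtered per-cluster binding-curve fits. The binding series used SNAP-549-labelled MS2 coat protein from 0.7 or 1.5 nM, doubling to 3 µM, on designs transcribed by stalled E. coli RNA polymerase on Illumina sequencing-chip clusters. Each series ran without and then with constant ligand in 100 mM Tris-HCl pH 7.5, 80 mM KCl, 4 mM MgCl2, BSA, DTT, yeast tRNA and Tween-20.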

[1] = designed as: OFF switch for flavin mononucleotide, no ligand
[2] = ligand present: flavin mononucleotide, designed as: OFF switch for flavin mononucleotide
[3] = designed as: ON switch for flavin mononucleotide, no ligand
[4] = ligand present: flavin mononucleotide, designed as: ON switch for flavin mononucleotide

Sequence	apparent Kd [1] [nM]	apparent Kd [2] [nM]	apparent Kd [3] [nM]	apparent Kd [4] [nM]
AACUCUGAGAAGGAUAUUCAAUGGGAAACGAUGGAAGAAGGUUUCACAUGAGGAUCACCCAUGUCGAAUAGUGA	71.9	63.9		
GAUUAGCUUGGAGGAUAUGGUACGGGCAGCUAACCAGAAGGCCAAGAACAUGAGGAUCACCCAUGUGCCGUUGGCCAUGGGAGG	37.1	13.2		
ACGACUAGAGGAUAUACAUGAGGAUCACCCAUGUAACUGUCAGGUGACUGACGGAGAUGUAGAAGGCUAGUCGA	15.7	42.8		
GGUCCAACAUGAGGAUAUAGCACCUUAUUGGUGCUAGAAGGCGUGUCGGUAGACAUGAGGAUCACCCAUGUAUUACAAUGGACC			140	27
GAAGCACACAUUAACAUGAGGAUCACCCAUGUCAAAAGACGUGAGGAUAUGGAUCUGAAGAAGAUCCAGAAGGCACUGUGCUAA			8.83	6
ACGACUAGAGGAUAUACAUGAGGAUCACCCAUGUAACUGUCAGGAAACUGACGGAGAUGUAGAAGGCUAGUCGA	16.8	37.4		
GGUCGUCACAUUAACAUGAGGAUCACCCAUGUCUCUAGACAUGAGGAUAUGGAUCCUAAUUGGAUCCAGAAGGCAUGGACGACC			1490	142
GGUGGGAAGUAAGGAUAUCGGCCAUAGUUAGGGCGAGAAGGUACAUGAGGAUCACCCAUGUCGUCGCUAGGGACGGGUCCGGCC	6.54	6.96		
GUGGUACAUGAGGAUCACCCAUGUUAGGAUAUCGCGUGAGGUUUUACUUCCGCACACACGAGAAGGGACGUCUU	32.9	28		
AUUAUAUAGUAAGGAUAUAGAUUAUUAUUUUAACAUGAGGAUCACCCAUGUAGCCUUAUGUAUAACUAGAAGGUACAUUUAUUA	47.8	50.5		
CAAAACGUCGAGAAGGGCUCAGCGCAAGUGCCAGCAGGAUAUCGACAUGAGGAUCACCCAUGUCGUAUUUCAGGGUAGAUUUCA	8.66	34.9		
GGAUGACAAAGUCAUCCAAAUCGAACAUGAGGAUCACCCAUGUAGGAUAUGCUACACAAAGUGUAGCAGAAGGACAUGUGCUUU	42.2	258		
GUACCUCAAGUGAGGAUAUGUCAUUACCGGUGAAGAUAGAAGGCACAUGAGGAUCACCCAUGUGUGGCUCCGUC	23.5	95.8		
AGCAUGCUAGGAUAUACGGGACAUUAGGGUUCGUCGUAUGGACAUGAGGAUCACCCAUGUAGAAGGAGCGUGCA	20.7	44.2		
UUGGACGUCGUAGGAUAUGUAGGAUAUUCCUACAUGAGGAUCACCCAUGUUGACAUGGAAGAAGGACAGAAGGACGAAGUCCAU			261	4.54
GUAUGUUAUGAGGAUAUCGGUGAACAUACACAUCGAGAAGGCAUGACAUGAGGAUCACCCAUGUCAAGGAUGAC	27.4	57.8		
GGAUCGAAUGUGAGGAUAUACCUAUGGAAACAUAGGUAGAAGGCACAUGAGGAUCACCCAUGUUCCUACGGUCC	92.2	577		
UAGUAUAACGAAGGAUAUGGAUACAUGAGGAUCACCCAUGUAUUUUUUGUGAUUUUAAAAUUGAUCCAGAAGGUCGUAUAAUUA	23.6	28.2		
UUAUGUUUACAAGGAUAUCAAUUAUUUAUACUUCCUACAUGAGGAUCACCCAUGUUUUUAUAUUUUGAGAAGGUGUAAUGUCGG			38.5	35.4
UAAACAUGAGGAUCACCCAUGUUAUGAUCGGUUGAUGAAAGUGAGGAUAUACUUAAUUUUAUGGAGUAGAAGGCACUGGGUUCU			23.1	28.6
AAAUAACAUGAGGAUCACCCAUGUGCUGGAUAUGCAGGAUAUGGGCGGCGGGAGCGCGGCCCAGAAGGGCAGCUCC			100	113
UUUAUGUCAGGAUAUACAUGAGGAUCACCCAUGUAUAUCUUAAAAUAUACAUGGGUAUGUAGAAGGGACCUCCU	86.5	77.1		
CUUGUUUAAGUGAGGAUAUACUGUUAGUAAUGAUUGUAGAAGGUACAUGAGGAUCACCCAUGUUUAUUUAUAUU	17.8	16.7		
GGGACUCAAAGAGUACCAAUACGAACAUGAGGAUCACCCAUGUAGGAUAUGCUACUCAAAGAGUAGCAGAAGGACAUGUGCCUA	15.3	82.2		

Sequence	apparent Kd [1] [nM]	apparent Kd [2] [nM]	apparent Kd [3] [nM]	apparent Kd [4] [nM]
GGGUACAUCGGAGGAUAUCAUGUAAGUACAUGAGGAUCACCCAUGUCGAUGGAGACAUCGGAGAUUGAGAAGGCCGAUGUACCG			152	8.71
UGACGGAGCAGAGGAUAUACAUGAGGAUCACCCAUGUAAAUGAAAGAUAGCAGCAAAGCUGCAAUGUAGAAGGCUGCUCCGUCA	29.8	84.9		
GGUACUCAAAGAGUACUUGGUCGAACAUGAGGAUCACCCAUGUAGGAUAUGCGAAGCAAGAAGUAGCAGAAGGGCGUGUGCAGC	12.8	11.6		
AGAUGGUAGAGAGGAUAUCAUGUGCUGACAUGAGGAUCACCCAUGUAGGGACGUCGGUCCAAUUAUGAGAAGGCUCUACCAUCU			85.6	55.9
UCUCGGUGUUCAGGAUAUGCAUCAAGGUUGUACGCAGAAGGGAACAUGAGGAUCACCCAUGUGUCCGAGCUGGGACGAGGGACG	37.9	188		
GGAUAGGACAGAGGAUAUACGUGCUAGAGAUACUAGCAAAAUUUCCUCACAUGAGGAUCACCCAUGUAGAAGGCUGCCCUAUCG	13.8	374		
UGUCGGAGCAGAGGAUAUUACAUGAGGAUCACCCAUGUAUGAACCAAUAGCUGGAAACAGCAAUGUAAGAAGGCUCCUCCGACA	6.18	20.5		
AAACACGGACAUGAGGAUCACCCAUGUGGCGAAAGCCUUGGGAGAAGGCCGUAUGCAAAGCAUACGGAGGAUAUUCAUACCGUG			1410	67.9
GUAUUGAGAUAAGGAUAUAAGUCUAUGACAUGAGGAUCACCCAUGUGUGUUUUAGAAGGUAUUUCGGUAAUAUUGUUACAGUAA			17.7	9.95
UUGCCCGCCGGAGGAUAUCUACUCUGUGGUGCACUGCGUUUGCAAUACAUGAGGAUCACCCAUGUAGAGAAGGCCGAGGGCACA	318	48.3		
CGCACUGAUAGAGGAUAUGUUUUACAUGAGGAUCACCCAUGUGUACAUGGAUUAAUAUAUAAGUAACAGAAGGCUAUUUGUGCG	18.9	15.1		
ACAUGAGGAUCACCCAUGUUGAAUUAGGAUAUUUGACUGCACAUGAGGUUCACCCAUGUUCUACCGGAGAAGGGAUUAAUAAUU			129	132
ACAUACUUUCGAGGAUAUCGGUGAUAAAUUUUACGAGAAGGCGAUAAAAGAUAUAAUCUUAUAAACAUGAGGAUCACCCAUGUA			25.5	23.9
CUCGUCUGGAAACGGAGCGGCCAACAUGAGGAUCACCCAUGUGAGGAUAUGCCUACUAAAAGUAGGCAGAAGGCGCACUUGGCA	23.6	34.1		
CUGAGCAGUCAAGGAUAUCACGUCGAAUAGACGUGAGAAGGUGACCAAUACAUGAGGAUCACCCAUGUAAUACAUGAAGCUCAG			38.1	17.4
CAUCCGGCAGGAUAUACAUGAGGAUCACCCAUGUCAGAAAGCAAAUUGUGCGACUCAGGUAGAAGGGUUGGACU	28.9	34.2		
AACAAUCUAUCUGAGGAUAUUAUGAAAUAAACAUGAGGAUCACCCAUGUGCAGGAAAACUGCAUAUGAGAAGGCAGAUAGAUUGA			428	18.5
GCUGUCGCAUGAGGAUAUGGUCAGGUUUCCUGACCAGAAGGCAUGUCAAUAGACAUGAGGAUCACCCAUGUAGUAAAGACAGCA			447	36.4
CUGCUCCGUGUAGGAUAUGCGUACAACCAAUAUGCAGAAGGACAUGAGGAUCACCCAUGUAUGUUAUUAUCACGUGAAGCGUCC	22.3	61.1		
AGGUGACAUGAGGAUCACCCAUGUCAGGAUAUAUACACCGCCGGCGUGAAGCCAGCGGAUAGAAGGGACAAAAU	15.4	16.9		
AAUUAUUUUUGAGGAUAUCGUGGUGAAACACCACGAGAAGGCGAGAUAAACAUGAGGAUCACCCAUGUGAGCCUGAUGCUUAUG	21.2	44.4		
CCGAUGAUAGGACAGGAUAUGACUGUCGUCACAUGAGGAUCACCCAUGUCCCGGCAAUGCCACCGUUAGAAGGGUCCCAUCUCGG			19.1	16.3
AUAAAUCAUGUAGGAUAUGCGUGGCGAAGCUAUGCAGAAGGACAUGAGGAUCACCCAUGUCUGUCCGUCUGCGUACAGACGGAA	29.3	274		
UGUUGUAUUACAGGAUAUCUAUUAGUUUGAUUUAGAGAAGGGUAUUCACAUGAGGAUCACCCAUGUAUAUACGAGGAAGUUGUG			57.8	57.9
